Active and inactive are the calls of the source. No cut-off for these calls is given here.

The species entered for assay [1] is Cavia porcellus. The assay can be described thus: Dissociation constant KB = [antagonist]/(dose ratio -1). KB determined in guinea pig tracheal spirals with LTE4 as agonist. It counts as functional, Trachea. Put shortly: (§1)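 Isolated guinea pig tracheal strips in Krebs' buffer with indomethacin (5 μM), 37 °C, 95% O2/5% CO2, resting tension 2 g. Carbachol (30 μM) sets the maximum. Antagonist incubated 30 min, then cumulative LTE4 concentration–response curves in log increments, one curve per tissue. EC50 by linear regression, paired vehicle controls. KB = [antagonist]/(DR − 1) (Furchgott).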

The species entered for assay [2] is Cavia porcellus. Put plainly: In vitro antagonism of 8 nM of peptidoleukotriene (LTE4) induced contraction of guinea pig tracheal spirals at 0.033 X E-7M concentration. The class given is functional, Trachea. Put shortly: (§2)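 Guinea pig tracheal spirals held at 37 °C in modified Krebs' (mM: NaCl 119, KCl 4.6, CaCl2 1.8, MgCl2 0.5, NaHCO3 24.9, NaH2PO4 1.0, glucose 11.1) plus indomethacin 5 μM, resting tension 2 g, isometric recording. After reproducible 8 nM LTE4 responses, compound added for 10 min, then rechallenged. % inhibition is adjusted for the paired vehicle tissue. At least four spirals, paired t test.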

Assay [3] is filed under the species Cavia porcellus. The assay can be described thus: In vitro antagonism of 8 nM of peptidoleukotriene (LTE4) induced contraction of guinea pig tracheal spirals at 0.1 X E-7M concentration. The class given is functional, Trachea. Put shortly:
as §2

The subject of assay [4] is Cavia porcellus. Put plainly: In vivo percent protection against aerosolized LTD4 induced dyspnea in guinea pig at 1 umol/kg po (180 minutes post oral dosing); 40/6. The class given is functional.
The species entered for assay [5] is Cavia porcellus. Put plainly: In vitro antagonism of 8 nM of peptidoleukotriene (LTE4) induced contraction of guinea pig tracheal spirals at 1 X E-7M concentration. It counts as functional, Trachea. Put shortly:
as §2

The species entered for assay [6] is Cavia porcellus. The assay can be described thus: In vitro antagonism of 8 nM of peptidoleukotriene (LTE4) induced contraction of guinea pig tracheal spirals at 10 X E-7M concentration. The class given is functional, Trachea. Put shortly:
as §2

The species named for assay [7] is Cavia porcellus. The assay can be described thus: In vitro antagonism of 8 nM of peptidoleukotriene (LTE4) induced contraction of guinea pig tracheal spirals at 3 X E-7M concentration. It counts as functional, Trachea. The procedure, abridged: as §2
For assay [8], the species on record is Cavia porcellus. The assay can be described thus: In vitro antagonism of 8 nM of peptidoleukotriene (LTE4) induced contraction of guinea pig tracheal spirals at 0.01 X E-7M concentration. It counts as functional, Trachea. The procedure, abridged:
as §2

Assay [9] deals with Cavia porcellus. The assay can be described thus: In vivo percent protection against aerosolized LTD4 induced dyspnea in guinea pig at 113 umol/kg po (60 minutes post oral dosing); 14/4. It counts as functional.
Assay [10] addresses T1, Cysteinyl leukotriene receptor 1 (Cavia porcellus) (UniProt Q2NNR5).
T1 sequence (whole entry): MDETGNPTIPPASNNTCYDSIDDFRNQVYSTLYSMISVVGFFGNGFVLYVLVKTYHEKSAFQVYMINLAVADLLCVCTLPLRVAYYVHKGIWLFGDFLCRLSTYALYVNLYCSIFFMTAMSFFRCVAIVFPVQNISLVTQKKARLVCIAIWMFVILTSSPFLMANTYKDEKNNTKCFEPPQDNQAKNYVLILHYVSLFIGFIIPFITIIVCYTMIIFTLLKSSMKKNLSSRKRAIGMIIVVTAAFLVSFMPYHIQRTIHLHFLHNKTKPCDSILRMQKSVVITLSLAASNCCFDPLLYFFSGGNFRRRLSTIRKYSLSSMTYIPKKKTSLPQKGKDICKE
Put plainly: Dissociation constant KB = [antagonist]/(dose ratio -1).KB determined in guinea pig tracheal spirals with LTE4 as agonist. It counts as functional, tissue-based. To be noted: Trachea. The procedure, abridged: as §1

The species entered for assay [11] is Cavia porcellus. The assay can be described thus: In vitro antagonism of 8 nM of peptidoleukotriene (LTE4) induced contraction of guinea pig tracheal spirals at 3.3 X E-7M concentration. The class given is functional, Trachea. Put shortly: as §2
The species named for assay [12] is Cavia porcellus. The assay can be described thus: In vitro antagonism of 8 nM of peptidoleukotriene (LTE4) induced contraction of guinea pig tracheal spirals at 100 X E-7M concentration; Not significant. The class given is functional, Trachea. Put shortly: as §2
Assay [13] is filed under the species Cavia porcellus. Put plainly: In vitro antagonism of 8 nM of peptidoleukotriene (LTE4) induced contraction of guinea pig tracheal spirals at 0.001 X E-7M concentration. It counts as functional, Trachea. Put shortly:
as §2

The species named for assay [14] is Cavia porcellus. Put plainly: In vitro antagonism of 8 nM of peptidoleukotriene (LTE4) induced contraction of guinea pig tracheal spirals at 0.33 X E-7M concentration. The class given is functional, Trachea. The procedure, abridged:
as §2

The test system of assay [15] is Cavia porcellus. The assay can be described thus: In vivo percent protection against aerosolized LTD4 induced dyspnea in guinea pig at 30 umol/kg po (180 minutes post oral dosing); 67/11. It counts as functional.
In assay [16] the test system is Cavia porcellus. Put plainly: In vivo percent protection against aerosolized LTD4 induced dyspnea in guinea pig at 30 umol/kg po (60 minutes post oral dosing); 48/12. The class given is functional.
In assay [17] the test system is Cavia porcellus. Put plainly: In vivo percent protection against aerosolized LTD4 induced dyspnea in guinea pig at 126 umol/kg po (60 minutes post oral dosing); 33/5. It counts as functional.
Assay [18] concerns Cavia porcellus. Put plainly: In vivo percent protection against aerosolized LTD4 induced dyspnea in guinea pig at 30 umol/kg po (180 minutes post oral dosing); 43/7. The class given is functional.
Assay [19] is filed under the species Cavia porcellus. Put plainly: In vitro antagonism of 8 nM of peptidoleukotriene (LTE4) induced contraction of guinea pig tracheal spirals at 33 X E-7M concentration. The class given is functional, Trachea. The procedure, abridged:
as §2

Assay [20] has as its system Cavia porcellus. The assay can be described thus: In vivo percent protection against aerosolized LTD4 induced dyspnea in guinea pig at 100 umol/kg po (60 minutes post oral dosing); 23/6. The class given is functional.
Assay [21] deals with Cavia porcellus. Put plainly: In vivo percent protection against aerosolized LTD4 induced dyspnea in guinea pig at 10 umol/kg po (180 minutes post oral dosing); 37/8. The class given is functional.
Assay [22] deals with Cavia porcellus. Put plainly: In vivo percent protection against aerosolized LTD4 induced dyspnea in guinea pig at 30 umol/kg po (180 minutes post oral dosing); 89/8. The class given is functional.
Assay [23] is filed under the species Cavia porcellus. The assay can be described thus: In vitro antagonism of 8 nM of peptidoleukotriene (LTE4) induced contraction of guinea pig tracheal spirals at 100 X E-7M concentration; Not active. It counts as functional. To be noted: Trachea. Put shortly:
as §2

The term pKB denotes the KB on a negative log10 scale, so that one unit is a factor of ten. Turning to `CCCCOC(=O)Nc1ccc2cnn(Cc3ccc(C(=O)NS(=O)(=O)c4ccccc4)cc3OC)c2c1`, the pKB in [1] was 9.2. Also, the Antagonism in [2] came to 77%; in [3], 100%.
Regarding `COc1cc(C(=O)NS(=O)(=O)c2ccccc2C)ccc1Cn1ccc2ccc(NC(=O)CC3CCCC3)cc21`, in assay [4], the Protection is reported as 40%. For the same molecule, the pKB in assay [1] is recorded as 9.9.
For the molecule `CCCCC(CC)C(=O)Nc1ccc2ccn(Cc3ccc(C(=O)C(C(=O)OC)S(=O)(=O)c4ccccc4)cc3OC)c2c1` (centres undefined), in assay [1], the pKB amounted to 8.5. The Antagonism in [3] worked out at 65%; in assay [5], 100%.
In the case of `CCCCC(CC)C(=O)Nc1ccc2ccn(Cc3ccc(C(=O)NS(=O)(=O)CCCC)cc3OC)c2c1` (centres undefined), the results for the Antagonism in [6] and in assay [7] were 100% and 63%, respectively.
As for `COC(=O)C(C(=O)c1ccc(Cn2ccc3ccc(NC(=O)CC4CCCC4)cc32)c(OC)c1)S(=O)(=O)c1ccccc1` (centres undefined), the Antagonism in [8] turned out to be 63%; in assay [2], 94%. Further, the negative-log KB (pKB) in [1] stood at 10.1.
`COC(=O)C(C(=O)c1ccc(Cn2ncc3ccc(NC(=O)OC4CCCC4)cc32)c(OC)c1)S(=O)(=O)c1ccccc1` (centres undefined): the Antagonism in assay [8] stood at 53%; in assay [2], 78%. Besides, in assay [1], the pKB is recorded as 9.9.
The molecule `CCC(C(=O)Nc1ccc2cnn(Cc3ccc(C(=O)O)cc3OC)c2c1)c1ccccc1` (centres undefined) gave a Protection in assay [9] of 14%. Also, in assay [10], the negative logarithm of the KB (pKB) came out at 7.1. In addition, the Antagonism in assay [11] is on record as 30%.
For `CCCCC(CC)C(=O)Nc1ccc2ccn(Cc3ccc(C(=O)NS(=O)(=O)c4ccccc4)cc3OC)c2c1` (centres undefined), the pKB in assay [1] was determined as 8.6. Also, the Antagonism in [3] is 27%; in assay [5], 100%.
`CCCCC(CC)C(=O)Nc1ccc2ccn(Cc3ccc(C(=O)O)cc3OCCCc3ccccc3)c2c1` (centres undefined) had an Antagonism in assay [12] of 18%.
With `CCC(C(=O)Nc1ccc2ccn(Cc3ccc(C(=O)NS(=O)(=O)c4ccccc4)cc3OC)c2c1)c1ccccc1` (centres undefined), the Antagonism in assay [3] came to 33%.
Take `COc1cc(C(=O)NS(=O)(=O)c2ccccc2)ccc1Cn1ncc2ccc(NC(=O)CC3CCCC3)cc21`: the Antagonism is listed as 100% in [8] and 23% in assay [13]. Further, the pKB in assay [1] worked out at 10.5.
With `COc1cc(C(=O)NS(=O)(=O)c2ccccc2)ccc1Cn1ccc2ccc(NC(=O)OC3CCCC3)cc21`, the negative logarithm of the KB (pKB) in assay [10] worked out at 9.5. Besides, the results for the Antagonism in assay [14] and in assay [2] were 100% and 61%, respectively. Moreover, the Protection in [15] amounted to 67%; in assay [16], 48%.
On to `CCCCOC(=O)Nc1ccc2cnn(Cc3ccc(C(=O)O)cc3OC)c2c1`, for which the negative logarithm of the KB (pKB) in [10] is 6.7. For the same molecule, the Antagonism in assay [11] amounted to 56%. In addition, the Protection in assay [17] came to 33%.
Regarding `COc1cc(C(=O)NS(=O)(=O)c2ccccc2)ccc1Cn1ccc2ccc(NC(=O)CC3CCCC3)cc21`, the Antagonism came out at 50% in assay [8] and 92% in [2]. Moreover, the pKB in assay [10] worked out at 9.6. This molecule yielded a Protection in assay [18] of 43%.
Turning to `COc1cc(C(=O)O)ccc1Cn1ccc2ccc(NC(=O)OC3CCCC3)cc21`, in [10], the pKB amounted to 7.8. Moreover, the Antagonism in assay [19] was determined as 100%; in assay [5], 61%. Moreover, the Protection in [20] turned out to be 23%.
`COc1cc(C(=O)NS(=O)(=O)c2ccccc2)ccc1Cn1ncc2ccc(NC(=O)OC3CCCC3)cc21` [ICI-198615]: the values for the Protection in assay [21] and in assay [22] were 37% and 89%, respectively. Also, the Antagonism in assay [8] amounted to 69%; in assay [2], 100%. Also, the pKB in [10] amounted to 10.3.
With `COc1cc(CNS(=O)(=O)c2ccccc2)ccc1Cn1ccc2ccc(NC(=O)OC3CCCC3)cc21`, the Antagonism result in [23] is “inactive”.

The record behind these values is ChEMBL document CHEMBL1125170, “A novel series of selective leukotriene antagonists: exploration and optimization of the acidic region in 1,6-disubstituted indoles and indazoles” (1990).
